Experimental findings from ChEMBL document CHEMBL3259544, “α-Ketoheterocycle inhibitors of fatty acid amide hydrolase: exploration of conformational constraints in the acyl side chain” (Bioorg Med Chem, 2014) are described below.

pIC50, pKi: −log10 of the molar value. Where only a bound is given, the exact number is not on record here.

The target of assay [1] is T1, Fatty-acid amide hydrolase 1 (Rattus norvegicus, UniProt P97612).
T1 sequence (P97612 whole entry): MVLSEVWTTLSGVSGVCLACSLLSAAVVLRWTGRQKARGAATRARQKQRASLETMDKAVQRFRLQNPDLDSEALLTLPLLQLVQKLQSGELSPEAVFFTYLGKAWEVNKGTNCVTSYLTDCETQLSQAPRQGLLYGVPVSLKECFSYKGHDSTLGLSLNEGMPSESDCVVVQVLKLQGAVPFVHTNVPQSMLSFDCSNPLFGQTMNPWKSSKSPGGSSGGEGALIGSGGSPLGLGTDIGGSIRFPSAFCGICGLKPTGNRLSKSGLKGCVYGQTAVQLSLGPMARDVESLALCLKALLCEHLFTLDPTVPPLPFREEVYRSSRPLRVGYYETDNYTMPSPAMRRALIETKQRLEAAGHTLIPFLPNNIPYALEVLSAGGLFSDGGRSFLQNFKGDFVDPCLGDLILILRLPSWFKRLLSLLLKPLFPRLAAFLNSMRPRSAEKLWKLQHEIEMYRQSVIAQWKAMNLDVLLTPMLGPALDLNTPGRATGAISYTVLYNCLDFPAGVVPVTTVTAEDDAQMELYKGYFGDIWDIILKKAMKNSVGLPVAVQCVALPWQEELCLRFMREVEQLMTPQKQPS
Description: Inhibition of rat recombinant FAAH expressed in Escherichia coli using [14C]oleamide as substrate assessed as oleic acid formation by Dixon plot analysis.

The target in assay [2] is T2, Fatty-acid amide hydrolase 1 (Mus musculus, UniProt O08914).
T2 sequence (O08914 whole entry): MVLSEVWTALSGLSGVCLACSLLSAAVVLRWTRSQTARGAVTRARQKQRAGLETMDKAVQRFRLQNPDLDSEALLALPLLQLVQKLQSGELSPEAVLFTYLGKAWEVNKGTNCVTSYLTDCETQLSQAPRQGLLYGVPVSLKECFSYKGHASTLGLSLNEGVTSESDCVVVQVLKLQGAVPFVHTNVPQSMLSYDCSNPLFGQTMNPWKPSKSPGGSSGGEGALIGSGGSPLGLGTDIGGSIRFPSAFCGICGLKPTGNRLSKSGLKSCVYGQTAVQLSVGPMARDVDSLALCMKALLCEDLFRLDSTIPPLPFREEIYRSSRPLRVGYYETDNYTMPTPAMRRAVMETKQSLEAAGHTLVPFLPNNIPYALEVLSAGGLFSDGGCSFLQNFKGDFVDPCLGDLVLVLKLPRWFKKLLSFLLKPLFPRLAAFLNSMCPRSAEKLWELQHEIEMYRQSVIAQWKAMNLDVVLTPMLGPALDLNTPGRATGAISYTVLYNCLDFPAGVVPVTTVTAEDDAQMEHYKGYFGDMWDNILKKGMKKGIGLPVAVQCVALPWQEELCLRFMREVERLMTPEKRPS
Description: Inhibition of mouse brain FAAH incubated for 10 mins prior to rhodamine-tagged fluorophosphonate addition measured after 10 mins by SDS-PAGE. Put shortly:
(§1)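 Mouse brain tissue was Dounce-homogenized in PBS pH 7.5, cleared at 1,400 g for 5 min, then split at 64,000 g for 45 min into soluble and membrane fractions. Proteome at 1 mg/mL in PBS was preincubated with inhibitor from DMSO stock for 10 min, then exposed to FP-rhodamine at 100 nM for 10 min at 25 °C. Gel bands were scanned and integrated relative to a DMSO control. IC50 came from dose-response curves, three trials per concentration.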

For assay [3], the target named is T3, Neutral cholesterol ester hydrolase 1 (Mus musculus, UniProt Q8BLF1).
T3 sequence (Q8BLF1 whole entry): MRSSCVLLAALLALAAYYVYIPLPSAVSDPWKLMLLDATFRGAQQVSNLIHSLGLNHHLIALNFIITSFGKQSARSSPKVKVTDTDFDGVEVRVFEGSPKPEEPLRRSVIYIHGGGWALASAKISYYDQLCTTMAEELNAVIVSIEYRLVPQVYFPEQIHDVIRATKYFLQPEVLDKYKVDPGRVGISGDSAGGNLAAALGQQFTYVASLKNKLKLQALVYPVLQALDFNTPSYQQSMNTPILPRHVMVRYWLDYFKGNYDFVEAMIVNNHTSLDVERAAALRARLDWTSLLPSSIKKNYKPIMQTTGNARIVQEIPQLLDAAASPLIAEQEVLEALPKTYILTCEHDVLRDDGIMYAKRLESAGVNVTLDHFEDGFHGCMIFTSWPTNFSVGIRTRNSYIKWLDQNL
As to the kind of experiment: Inhibition of mouse brain KIAA1363 incubated for 10 mins prior to rhodamine-tagged fluorophosphonate addition measured after 10 mins by SDS-PAGE. In outline: as §1

Another assay concerns the target T4, Monoglyceride lipase (Mus musculus, UniProt O35678).
T4 sequence (O35678 whole entry): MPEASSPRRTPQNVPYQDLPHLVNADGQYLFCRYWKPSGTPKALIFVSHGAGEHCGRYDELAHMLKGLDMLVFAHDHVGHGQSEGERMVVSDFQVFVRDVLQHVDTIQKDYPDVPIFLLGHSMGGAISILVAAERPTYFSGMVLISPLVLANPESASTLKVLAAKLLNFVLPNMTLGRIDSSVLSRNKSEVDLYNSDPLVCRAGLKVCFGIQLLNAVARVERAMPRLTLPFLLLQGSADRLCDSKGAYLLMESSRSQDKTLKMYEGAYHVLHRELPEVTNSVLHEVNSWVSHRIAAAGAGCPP
As to the kind of experiment: Inhibition of mouse brain MAGL incubated for 10 mins prior to rhodamine-tagged fluorophosphonate addition measured after 10 mins by SDS-PAGE. In outline: as §1

In assay [4] the target is T5, Monoacylglycerol lipase ABHD6 (Mus musculus, UniProt Q8R2Y0).
T5 sequence (Q8R2Y0 whole entry): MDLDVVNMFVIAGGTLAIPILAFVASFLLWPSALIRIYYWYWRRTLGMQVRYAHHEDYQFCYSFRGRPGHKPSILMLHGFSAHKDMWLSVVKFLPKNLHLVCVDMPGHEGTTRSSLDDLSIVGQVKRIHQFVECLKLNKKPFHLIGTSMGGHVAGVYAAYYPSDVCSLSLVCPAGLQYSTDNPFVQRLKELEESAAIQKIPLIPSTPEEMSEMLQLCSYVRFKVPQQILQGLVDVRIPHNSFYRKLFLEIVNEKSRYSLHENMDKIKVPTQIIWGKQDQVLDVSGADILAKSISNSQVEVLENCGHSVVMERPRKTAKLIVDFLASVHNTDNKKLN
As to the kind of experiment: Inhibition of mouse brain ABHD6 incubated for 10 mins prior to rhodamine-tagged fluorophosphonate addition measured after 10 mins by SDS-PAGE. It is filed as tissue-based. Put shortly:
as §1

For assay [5], the species on record is Mus musculus. As to the kind of experiment: Selectivity ratio of IC50 for mouse brain KIAA1363 to mouse brain FAAH.
The species entered for assay [6] is Mus musculus. As to the kind of experiment: Selectivity ratio of IC50 for mouse brain MAGL to mouse brain FAAH.
Assay [7] is filed under the species Mus musculus. As to the kind of experiment: Selectivity ratio of IC50 for mouse brain ABHD6 to mouse brain FAAH.
In assay [8] the target is T6, Fatty-acid amide hydrolase 1 (Homo sapiens, UniProt O00519).
T6 sequence (O00519 whole entry): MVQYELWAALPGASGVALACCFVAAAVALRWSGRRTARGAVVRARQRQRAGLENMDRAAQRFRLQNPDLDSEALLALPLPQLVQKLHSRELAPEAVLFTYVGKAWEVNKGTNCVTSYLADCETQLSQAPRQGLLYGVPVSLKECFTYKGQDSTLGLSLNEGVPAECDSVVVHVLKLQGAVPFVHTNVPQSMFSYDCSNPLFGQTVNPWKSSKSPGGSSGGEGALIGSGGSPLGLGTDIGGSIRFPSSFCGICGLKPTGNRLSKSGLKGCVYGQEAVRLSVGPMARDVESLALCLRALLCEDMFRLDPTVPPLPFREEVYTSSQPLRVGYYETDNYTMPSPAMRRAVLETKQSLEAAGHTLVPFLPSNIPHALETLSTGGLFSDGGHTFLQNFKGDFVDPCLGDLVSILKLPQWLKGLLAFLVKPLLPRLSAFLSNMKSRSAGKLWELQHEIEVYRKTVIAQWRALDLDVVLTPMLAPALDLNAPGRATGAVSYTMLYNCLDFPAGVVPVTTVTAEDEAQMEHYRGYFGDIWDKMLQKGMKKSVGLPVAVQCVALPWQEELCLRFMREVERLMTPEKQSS
Description: Reversible inhibition of FAAH (unknown origin).

The term pKi denotes the negative decadic logarithm of the Ki, by convention in mol/L. In the case of `COC(=O)c1cccc(-c2cnc(C(=O)[C@H]3COc4cc(Oc5ccccc5)ccc4C3)o2)n1`, the pKi in assay [1] was 7.39.
The pIC50 is −log10 of the IC50, conventionally taken in molar units. Turning to `O=C(c1ncc(-c2ccccn2)o1)C1CCc2cc(Oc3ccccc3)ccc2O1` (single isomer, unassigned; enantiomer 2) [listing 1 of 2 here], the pKi in assay [1] is 6.92. The pIC50 in [2] is 7.30; in assay [3], under 4.00; at Monoglyceride lipase, under 4.00; in [4] it was under 4.00.
As to `O=C(c1ncco1)C1CCc2cc(Oc3ccccc3)ccc2O1` (single isomer, unassigned; enantiomer 1), in assay [1], the pKi was 7.77.
Take `O=C(c1ncc(-c2ccccn2)o1)C1CCc2cc(Oc3ccccc3)ccc2O1` (single isomer, unassigned) [listing 1 of 2 here]: in assay [1], the pKi is 7.44. In addition, the negative-log IC50 (pIC50) in [2] is 7.15; in assay [3], under 4.00; at Monoglyceride lipase it was under 4.00; in assay [4], under 4.00.
Consider `O=C(c1ncc(I)o1)[C@H]1COc2cc(Oc3ccccc3)ccc2C1`, for which the negative-log Ki (pKi) in [1] was 7.70.
In the case of `O=C(c1ncc(-c2ccccn2)o1)[C@H]1CCc2cc(Oc3ccccc3)ccc2C1`, in assay [1], the pKi was 8.36.
Same read-out and setting: with `COC(=O)c1cccc(-c2cnc(C(=O)[C@@H]3COc4cc(Oc5ccccc5)ccc4C3)o2)n1` the figure was 6.48.
The same measure, in the same setting: the result for `O=C(c1ncc(-c2ccccn2)o1)[C@H]1COc2cc(OCc3ccccc3)ccc2C1` reads 7.74.
Regarding `O=C(c1ncc(-c2ccccn2)o1)[C@H]1COc2cc(Oc3ccccc3)ccc2C1`, in [1], the pKi was 7.74. The pIC50 in [2] was 7.05; in assay [3] it was under 4.00; at Monoglyceride lipase it was under 4.00; in [4], under 4.00. For the same compound, the Ratio IC50 in the assay listed under Mus musculus [5], in the assay filed under Mus musculus [6] and in the assay listed under Mus musculus [7] was over 200 throughout.
On to `O=C(c1ncco1)[C@@H]1COc2cc(OCc3ccccc3)ccc2C1`, for which the pKi in assay [1] is 7.80.
Turning to `O=C(c1ncc(-c2ccccn2)o1)[C@@H]1COc2cc(OCc3ccccc3)ccc2C1`, the pKi in [1] is 7.77.
For `O=C(c1ncc(-c2ccccn2)o1)[C@@H]1COc2cc(-c3ccccc3)ccc2C1`, the pKi in assay [1] is 7.96.
Still for that read-out and setting: with `O=C(c1ncco1)C1CCc2cc(Oc3ccccc3)ccc2O1` (single isomer, unassigned; enantiomer 2) the figure was 7.51.
`CCCCCCC(C)OC(=O)C(Br)C(C)=O` (configuration not stated): the negative-log Ki (pKi) in assay [8] was 6.10.
On to `O=C(c1ncc(-c2ccccn2)o1)C1CCc2cc(Oc3ccccc3)ccc2O1` (single isomer, unassigned) [listing 2 of 2 here], for which the Ratio IC50 in the assay filed under Mus musculus [5], in the assay listed under Mus musculus [6] and in the assay listed under Mus musculus [7] was over 200 each time.
As to `O=C(c1ncc(-c2ccccn2)o1)[C@H]1COc2cc(-c3ccccc3)ccc2C1`, the pKi in assay [1] is 7.64.
As to `O=C(c1ncc(-c2ccccn2)o1)C1CCc2cc(Oc3ccccc3)ccc2O1` (single isomer, unassigned; enantiomer 2) [listing 2 of 2 here], the Ratio IC50 in the assay listed under Mus musculus [5], in the assay filed under Mus musculus [6] and in the assay filed under Mus musculus [7] was over 200 throughout.
For `COC(=O)c1cccc(-c2cnc(C(=O)C3CCc4cc(Oc5ccccc5)ccc4O3)o2)n1` (single isomer, unassigned; enantiomer 2), in [1], the negative logarithm of the Ki (pKi) was 6.68.
Same read-out and setting: with `O=C(c1ncc(I)o1)[C@@H]1COc2cc(Oc3ccccc3)ccc2C1` the figure was 7.51; with `O=C(c1ncc(-c2ccccn2)o1)C1COc2cc(OCc3ccccc3)ccc2C1` (racemic), 7.77.
Same read-out and setting: the result for `O=C(c1ncco1)[C@H]1COc2cc(-c3ccccc3)ccc2C1` reads 7.70; that for `O=C(c1ncco1)C1COc2cc(Oc3ccccc3)ccc2C1` (racemic), 7.48.
As for `O=C(c1ncc(-c2ccccn2)o1)[C@@H]1COc2cc(Oc3ccccc3)ccc2C1`, the pKi in assay [1] was 7.57. Further, the pIC50 in assay [2] is 6.34; in [3] it was under 4.00; against Monoglyceride lipase, under 4.00; in [4], under 4.00. Besides, the Ratio IC50 in the assay listed under Mus musculus [5], in the assay filed under Mus musculus [6] and in the assay filed under Mus musculus [7] was over 200 throughout.
`O=C(c1ncco1)[C@@H]1COc2cc(-c3ccccc3)ccc2C1`: in [1], the pKi was 7.49.
Same read-out and setting: the result for `O=C(c1ncco1)[C@H]1COc2cc(OCc3ccccc3)ccc2C1` reads 7.70.
With `COC(=O)c1cccc(-c2cnc(C(=O)C3CCc4cc(Oc5ccccc5)ccc4O3)o2)n1` (single isomer, unassigned; enantiomer 1), the pKi in assay [1] was 7.03.
